The text below walks through data of ChEMBL document CHEMBL4024760, “Specific Inhibition of Bacterial β-Glucuronidase by Pyrazolo[4,3-c]quinoline Derivatives via a pH-Dependent Manner To Suppress Chemotherapy-Induced Intestinal Toxicity” (J Med Chem, 2017).

Data set [1] concerns Escherichia coli. Kind of data set: Inhibition of N-terminal His-tagged Escherichia coli beta-glucuronidase expressed in Escherichia coli BL21 (DE3) using pNPG as substrate at 10 uM at pH 7.5. In short, it runs like this:
(§1)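 Purified E. coli βG assay at 10 μM compound, with PBS replaced by Na2HPO4 (0.2 M)/citric acid (0.1 M) buffer mixtures at each pH. Enzyme preincubated with compound 30 min at 37 °C, then pNPG added for 1 h; NaOH-quenched pNP read at 405 nm. Activity given relative to a 10% DMSO control at the same pH; n = 3.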

Data set [2] relates to Mus musculus. Kind of data set: Effect on systemic metabolism of CPT-11 in mouse CT26 cells transplanted Balb/cJ mouse assessed as effect on CPT-11-induced weight loss at 3 mg/kg/day administered via oral gavage for 18 days starting from 2 days before 50 mg/kg/day, ip CPT-11 dosing from day 2 measured every other day up to 18 days. It is filed as functional, organism-based. In a few lines: (§2)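 CT26 tumour-bearing BALB/c mice (cells inoculated day −8). Inhibitor given orally at 3 mg/kg/day in DDW (dosing solution 0.3 mg/mL) from day −2 onward. Daily ip CPT-11 50 mg/kg or saline from day 0. Tumour growth, body weight and diarrhea score (0 solid to 3 watery with severe perianal staining) recorded every other day; severity distribution on day 18. n = 6 mice/group; two-way ANOVA.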

Data set [3] in a line: Inhibition of N-terminal His-tagged Escherichia coli beta-glucuronidase expressed in Escherichia coli BL21 (DE3) using pNPG as substrate preincubated for 30 mins followed by substrate addition measured after 1 hr. In a few lines:
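Purified E. coli βG (20 ng) preincubated 30 min at 37 °C with compound (0.64–10 000 nM) in PBS pH 7.5 containing 10% DMSO and 0.05% BSA. pNPG (20 mM stock) then added for 1 h, quenched with 2 N NaOH, and pNP read at 405 nm. IC50 derived from a four-parameter curve fit; SD of n = 3.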

Data set [4] has as its system Escherichia coli. As to the kind of experiment: Inhibition of N-terminal His-tagged Escherichia coli beta-glucuronidase expressed in Escherichia coli BL21 (DE3) using pNPG as substrate at 10 uM at pH 5.5. In short, it runs like this:
as §1

Data set [5] concerns Mus musculus. Kind of data set: Protection against CPT-11 induced intestinal toxicity in Balb/cJ mouse transplanted with mouse CT26 cells assessed as reduction in diarrhea level at 3 mg/kg/day administered via oral gavage for 18 days starting from 2 days before 50 mg/kg/day, ip CPT-11 dosing from day 2 measured every other day up to 18 days. The format is functional. Details: scale not given: the % may be the effect or the level left. In a few lines:
as §2

For a further data set, the system named is CT26. As to the kind of experiment: Effect on CPT-11 induced antitumor activity against mouse CT26 cells transplanted in Balb/cJ mouse assessed as reduction in tumor volume at 3 mg/kg/day administered via oral gavage for 18 days starting from 2 days before 50 mg/kg/day, ip CPT-11 dosing from day 2 measured every other day up to 18 days. It is filed as functional, organism-based. In short, it runs like this: as §2

The target in another data set is T1, beta-glucuronidase (Homo sapiens, UniProt P08236).
T1 sequence (P08236 whole entry): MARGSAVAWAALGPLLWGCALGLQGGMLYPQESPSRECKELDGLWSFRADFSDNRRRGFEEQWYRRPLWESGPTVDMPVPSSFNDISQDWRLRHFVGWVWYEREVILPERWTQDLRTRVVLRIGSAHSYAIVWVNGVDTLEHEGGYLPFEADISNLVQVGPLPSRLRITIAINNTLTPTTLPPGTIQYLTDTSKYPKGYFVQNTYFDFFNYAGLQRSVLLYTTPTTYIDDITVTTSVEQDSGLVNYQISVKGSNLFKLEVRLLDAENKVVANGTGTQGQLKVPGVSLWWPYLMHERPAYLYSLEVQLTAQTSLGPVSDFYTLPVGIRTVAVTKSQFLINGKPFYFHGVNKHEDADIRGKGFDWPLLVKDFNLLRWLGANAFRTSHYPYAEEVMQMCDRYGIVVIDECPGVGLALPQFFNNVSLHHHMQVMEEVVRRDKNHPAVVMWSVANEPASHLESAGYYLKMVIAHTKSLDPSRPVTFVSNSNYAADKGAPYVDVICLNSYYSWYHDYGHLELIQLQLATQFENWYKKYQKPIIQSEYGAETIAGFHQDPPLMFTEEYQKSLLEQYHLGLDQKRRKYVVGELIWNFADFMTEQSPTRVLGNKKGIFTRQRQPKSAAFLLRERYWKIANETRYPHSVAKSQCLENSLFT
Kind of data set: Inhibition of N-terminal His-tagged human beta-glucuronidase expressed in Escherichia coli BL21 (DE3) assessed as residual activity using pNPG as substrate at 10 uM preincubated for 30 mins followed by substrate addition measured after 1 hr relative to control. Particulars: probe pNPG, read-out: Activity.

For data set [6], the system named is Mus musculus. As to the kind of experiment: Protection against CPT-11 induced intestinal toxicity in Balb/cJ mouse assessed as reduction in intestinal tissue damage at 3 mg/kg/day, po starting from 2 days before 50 mg/kg/day, ip CPT-11 administration for 10 consecutive days by hematoxylin and eosin staining based method. The format is functional, organism-based. In short, it runs like this: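 Inhibitor given orally to BALB/cJ mice at 3 mg/kg/day in DDW (200 μL/day for controls), starting 2 days before CPT-11. CPT-11 50 mg/kg or saline given ip for 10 consecutive days. Jejunum, ileum and colon sections then H&E-stained and examined for villus and crypt destruction; 3–5 mice per group.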

Data set [7] has as its system Escherichia coli. As to the kind of experiment: Toxicity against Escherichia coli BL21(DE3) assessed as effect on cell growth at 100 uM after 6 hrs. In short, it runs like this:
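BL21(DE3) E. coli (diluted to OD600 0.1 in LB after overnight growth) incubated with compound at a final 100 μM, shaking at 37 °C for 6 h. Growth measured by OD600; viability given as % of the untreated control.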

Data set [8] deals with Escherichia coli. Kind of data set: Inhibition of N-terminal His-tagged Escherichia coli beta-glucuronidase expressed in Escherichia coli BL21 (DE3) using pNPG as substrate at 10 uM at pH 6.0. In a few lines:
as §1

Data set [9] deals with Escherichia coli. As to the kind of experiment: Inhibition of N-terminal His-tagged Escherichia coli beta-glucuronidase expressed in Escherichia coli BL21 (DE3) assessed as residual activity using pNPG as substrate at 10 uM preincubated for 30 mins followed by substrate addition measured after 1 hr relative to control. In short, it runs like this: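 Purified E. coli βG (20 ng) preincubated with 10 μM compound for 30 min at 37 °C in PBS pH 7.5 with 10% DMSO and 0.05% BSA. pNPG (20 mM stock) then added for 1 h, quenched with 2 N NaOH, and read at OD405. Result given as % activity versus a 10% DMSO control; n = 3.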

Data set [10] has as its system Escherichia coli. Kind of data set: Inhibition of N-terminal His-tagged Escherichia coli beta-glucuronidase expressed in Escherichia coli BL21 (DE3) using pNPG as substrate at 10 uM at pH 6.5. In short, it runs like this: as §1
Data set [11] concerns Escherichia coli. Kind of data set: Inhibition of Escherichia coli beta-glucuronidase in Balb/cJ mouse feces using pNPG as substrate at 3 mg/kg, po for 5 days measured on day 5 post last dose after 1 hr. The format is organism-based. In a few lines:
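Mice gavaged with inhibitor at 3 mg/kg/day or DDW for 5 days. Fresh feces homogenized 1:9 w/v in assay buffer, mixed with assay buffer and 20 mM pNPG (stock), incubated 37 °C for 1 h, centrifuged, quenched with 2 N NaOH, and pNP read at OD405; n = 6; two-tailed t test.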

Data set [12] relates to Escherichia coli BL21(DE3). As to the kind of experiment: Inhibition of beta-glucuronidase in Escherichia coli BL21 (DE3) using pNPG as substrate at 50 uM preincubated for 30 mins followed by substrate addition measured after 1 hr relative to control. In short, it runs like this: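 BL21(DE3) E. coli grown overnight and diluted to OD600 0.1 in LB. Cells treated with compound (50, 10 or 2 μM) for 30 min at 37 °C, then pNPG (40 mM stock) added for 1 h. Cells pelleted at 6000g; supernatant quenched with NaOH and read at OD405. Activity given as % of a 1% DMSO control.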

Data set [13] concerns Escherichia coli. Kind of data set: Inhibition of intestinal Escherichia coli beta-glucuronidase in Balb/cJ mouse using FDGIcU as substrate at 3 mg/kg, po for 5 days measured on day 5 post last dose 120 mins after probe administration. The format is organism-based. In a few lines: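 BALB/cJ mice were gavaged with inhibitor at 3 mg/kg/day or DDW (200 μL) for 5 days. FDGlcU probe (500 μg/100 μL) given orally 30 min after the fifth dose. Intestinal fluorescein imaged in vivo 120 min after the probe (ex 490/em 525 nm) and quantified as average radiance; n = 6; two-tailed t test.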

Active and inactive are the calls of the source. The rule behind the calls is not given here.

With `Nc1n[nH]c2c1c(Nc1ccc(F)cc1)nc1ccccc12`, the inhibition is 90% with Escherichia coli [1]; 50% in the data set on Escherichia coli [4]; 80% in the data set on Escherichia coli [8]; 90% in the data set on Escherichia coli [10]; over 80% in data set [12]; 75% with Escherichia coli [13]. Besides, the Activity result with Mus musculus [2] and with CT26 was “inactive” throughout. The molecule further came in with an IC50 in data set [3] of 0.137 µM. Moreover, the Activity in the data set on Mus musculus [5] was 50%; with Escherichia coli [7], “Non-Toxic”; in the data set with Escherichia coli [9], 5.59%. For the same molecule, at beta-glucuronidase, the activity at 1 h, 10 µM was found to be 101%. In addition, the Activity result with Mus musculus [6] was “Active”. Also, the inhibition entry with Escherichia coli [11] is “Active”.
For `Cc1ccc(Nc2nc3ccc(Cl)cc3c3[nH]nc(N)c23)cc1`, the IC50 in data set [3] was determined as 0.0144 µM. Moreover, the activity at 1 h, 10 µM at beta-glucuronidase turned out to be 91.5%. For the same molecule, the Activity entry was “Toxic” in the data set on Escherichia coli [7] and 6.13% with Escherichia coli [9]. This molecule also returned an inhibition in data set [12] of over 80%.
The matching figures for `Nc1n[nH]c2c1c(Nc1ccc(Cl)cc1)nc1ccccc12`: 0.0348 µM, 98.8%, “Toxic”, 4.57% and over 80%.
As for `Cc1ccc(Nc2nc3ccccc3c3[nH]nc(N)c23)cc1`, in data set [3], the IC50 is 0.0373 µM. Further, the activity at 1 h, 10 µM on beta-glucuronidase came out at 100%. The Activity entry in the data set on Escherichia coli [7] was “Non-Toxic”; in the data set with Escherichia coli [9] it was 4.78%. Further, in the data set with Escherichia coli [11], the inhibition result was “Active”. In addition, the inhibition was over 80% in data set [12] and 40% in the data set on Escherichia coli [13].
For `Cc1ccc(Nc2nc3cc(F)ccc3c3[nH]nc(N)c23)cc1`, the IC50 in data set [3] worked out at 0.0381 µM. In addition, on beta-glucuronidase, the activity at 1 h, 10 µM stood at 91.5%. The Activity entry in the data set on Escherichia coli [7] is “Toxic”; in the data set with Escherichia coli [9], 6.84%. In data set [12], this molecule came in with an inhibition of over 80%.
The matching figures for `Cc1ccc(Nc2nc3ccc(Br)cc3c3[nH]nc(N)c23)cc1`: 0.0553 µM, 97.9%, “Toxic”, 12.1% and over 80%.
With `Nc1n[nH]c2c1c(Nc1ccc(Cl)cc1)nc1ccc(Cl)cc12`, half-maximal inhibition in data set [3] (IC50) required 0.0556 µM. Besides, on beta-glucuronidase, the activity at 1 h, 10 µM is 88.2%. For the same molecule, the Activity result was “Toxic” in the data set with Escherichia coli [7] and 6.35% with Escherichia coli [9]. In [12], this molecule registered an inhibition of over 80%.
Consider `Nc1n[nH]c2c1c(Nc1ccc(Cl)cc1)nc1ccc(Br)cc12`, for which the IC50 in [3] turned out to be 0.018 µM. The activity at 1 h, 10 µM on beta-glucuronidase was 107%. The Activity result is “Toxic” with Escherichia coli [7] and 16.4% in the data set on Escherichia coli [9]. The molecule further showed an inhibition in data set [12] of over 80%.

The term inhibition denotes the share of the control response that was lost under treatment. A word on the IC50: it is the point on the concentration scale where inhibition reaches its midpoint.
